Laboratory results as given in ChEMBL document CHEMBL3861952, “Donepezil-like multifunctional agents: Design, synthesis, molecular modeling and biological evaluation” (Eur J Med Chem, 2016).
The source made the active and inactive calls. The rule behind the calls is not given here.

Legend:
[1] = Antioxidant activity of the compound assessed as time required to induce AAPH-mediated linoleic acid peroxidation (reference value: 40 to 60 mins); format: functional
[2] = Antioxidant activity of the compound assessed as DPPH radical scavenging activity at 50 uM after 60 mins by spectrophotometric method; format: functional
Outline: (§1)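 DPPH scavenging: mixture shaken vigorously and left 60 min. Absorbance at 517 nm read and % activity calculated; trolox as comparator. Three replicates averaged.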

Homo sapiens [3] = species: Homo sapiens; assay: Selectivity index, ratio of IC50 for human recombinant MAOB to IC50 for human recombinant MAOA
Outline: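 Separate 30 min pre-incubations at 37 °C of serial inhibitor dilutions with recombinant human MAO-A (360 mU/mL) or MAO-B (67.5 mU/mL). Then 1 mM p-tyramine with HRP/Amplex UltraRed added, pH 7.4, and fluorescence followed ≥1 h. Index taken as IC50(MAO-B)/IC50(MAO-A); ≥3 experiments in triplicate.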

Homo sapiens [4] = species: Homo sapiens; assay: Selectivity ratio of IC50 for human recombinant AChE to IC50 for human recombinant BuChE
[5] = Antioxidant activity of the compound assessed as AAPH radical scavenging activity measured as trolox equivalent at 0.1 to 1 uM preincubated for 15 mins with fluorescein followed by addition of AAPH measured every min for 1 hr by oxygen radical absorbance capacity assay; format: functional
Outline: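 ORAC: compound diluted in 75 mM PBS pH 7.4 (0.1–1 μM) and pre-incubated 15 min at 37 °C with 70 nM fluorescein. 12 mM AAPH then added and fluorescence (ex 485/em 520) read every minute for 1 h. Net area under the decay curve converted against a trolox standard curve; melatonin as reference.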

[6] = Antioxidant activity of the compound assessed as inhibition of Cu2+/ascorbic acid-induced H2O2 production at 0.1 to 1 uM after 10 mins by horse-radish peroxidase/amplex red-based fluorometric method; format: functional
Outline: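 H2O2 generated by 0.2 μM Cu(II) plus 10 μM ascorbic acid, incubated 10 min at room temperature with varying compound concentrations. HRP/Amplex Red mixture then added to quantify H2O2 formed.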

[7] = Antioxidant activity of the compound assessed as DPPH radical scavenging activity after 60 mins by spectrophotometric method; format: functional; outline: as §1

| Structure (SMILES) | Ratio IC50 (Homo sapiens [3]) | Ratio IC50 (Homo sapiens [4]) | further results |
| --- | --- | --- | --- |
| Cc1c(C)c2c(c(C)c1O)CCC(C)(C(=O)O)O2 (stereo not given) |  |  | TIME [1]: 1.67 to 2 h; Activity [2]: Active |
| C#CCN(Cc1ccc(O)c2ncccc12)C(C#N)CCC1CCN(Cc2ccccc2)CC1 (stereo not given) | 1.8 |  |  |
| C#CCN(Cc1ccc2cccc(O)c2n1)C(C#N)C1CCN(Cc2ccccc2)CC1 (stereo not given) | > 9.8 | 2140 |  |
| C#CCN(CCC1CCN(Cc2ccccc2)CC1)Cc1ccc2cccc(O)c2n1 | > 2.8 | 52 |  |
| COc1ccc2[nH]cc(CCNC(C)=O)c2c1 |  |  | Activity [5]: 2.51 equiv |
| C#CCN(Cc1ccc2cccc(O)c2n1)C(C#N)CCC1CCN(Cc2ccccc2)CC1 (stereo not given) | > 9.9 | 0.7 | inhibition [6]: Active; Activity [5]: 1.12 equiv; TIME [1]: 0.833 to 1 h; Activity [7]: Dose-dependent effect |
| C#CCN(CCCC1CCN(Cc2ccccc2)CC1)Cc1ccc2cccc(O)c2n1 | > 2.7 | 65 |  |
| C#CCN(Cc1ccc2cccc(O)c2n1)C(C#N)CC1CCN(Cc2ccccc2)CC1 (stereo not given) | > 8.2 | 1650 |  |
| C#CCN(Cc1ccc2cccc(O)c2n1)CC1CCN(Cc2ccccc2)CC1 | > 2.2 | 152 |  |
